ChEMBL document CHEMBL5724801, “EUbOPEN Chemogenomics Library - Multiplex” (2024)
Values joined by “and” are separate entries in the source; they are usually repeats but may differ in a detail not shown here. Equal entries are not always repeated.

System: HEK-293T
Assay: Multiplex assay against HEK293T
Format: toxicity, cell-based
Details: human
Method in brief: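 Cells were classed with CellPathfinder machine-learning gating, first as Hoechst high-intensity objects or normal cells, then (normal cells) as healthy, pyknosed or fragmented nuclei, and finally (pyknosed cells) as mitotic or apoptotic. Staining of live cells at seeding used Hoechst33342, BioTracker Green Microtubule Cytoskeleton Dye, MitoTracker Red and Annexin V Alexa Fluor 680, with imaging on a CQ1 microscope at 37°C and 5% CO2 after compound addition. Tubulin, mitochondrial-mass and membrane-permeability phenotypes are per cents of healthy-nucleus cells.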

[1] = 12 h, 1 µM, compound concentration 1 uM
[2] = 12 h, 10 µM, compound concentration 10 uM
[3] = 24 h, 1 µM, compound concentration 1 uM
[4] = 24 h, 10 µM, compound concentration 10 uM
[5] = 48 h, 1 µM, compound concentration 1 uM
[6] = 48 h, 10 µM, compound concentration 10 uM

SMILES: O=C(CCCc1ccccc1)Nc1nc2ccccc2c(=O)s1
- Population Apoptotic (%) [1]: 30% and 43%
- Population Fragmented Nuclei (%) [1]: 4% and 7%
- Population Healthy Nuclei (%) [1]: 83% and 74%
- Population Hoechst High Intensity Objects (%) [1]: 6% and 13%
- Population Membrane Permeable-Phenotype (%) [1]: 0%
- Population Mitochondria Different-Phenotype (%) [1]: 37% and 63%
- Population Mitotic Cells (%) [1]: 70% and 56%
- Population Normal (%) [1]: 93% and 86%
- Population Pyknosed Nuclei (%) [1]: 11% and 17%
- Population Tubulin-Different-Phenotype (%) [1]: 32% and 36%
- Total Cell Count [1]: 372 and 267
- Population Apoptotic (%) [2]: 30% and 44%
- Population Fragmented Nuclei (%) [2]: 10% and 7%
- Population Healthy Nuclei (%) [2]: 80% and 74%
- Population Hoechst High Intensity Objects (%) [2]: 9% and 27%
- Population Membrane Permeable-Phenotype (%) [2]: 0%
- Population Mitochondria Different-Phenotype (%) [2]: 47% and 68%
- Population Mitotic Cells (%) [2]: 69% and 55%
- Population Normal (%) [2]: 90% and 72%
- Population Pyknosed Nuclei (%) [2]: 9% and 17%
- Population Tubulin-Different-Phenotype (%) [2]: 27% and 26%
- Total Cell Count [2]: 555 and 371
- Population Apoptotic (%) [3]: 20% and 45%
- Population Fragmented Nuclei (%) [3]: 8% and 9%
- Population Healthy Nuclei (%) [3]: 81% and 78%
- Population Hoechst High Intensity Objects (%) [3]: 5% and 8%
- Population Membrane Permeable-Phenotype (%) [3]: 1% and 0%
- Population Mitochondria Different-Phenotype (%) [3]: 21% and 38%
- Population Mitotic Cells (%) [3]: 79% and 54%
- Population Normal (%) [3]: 94% and 91%
- Population Pyknosed Nuclei (%) [3]: 10% and 12%
- Population Tubulin-Different-Phenotype (%) [3]: 15% and 13%
- Total Cell Count [3]: 538 and 370
- Population Apoptotic (%) [4]: 33% and 52%
- Population Fragmented Nuclei (%) [4]: 10% and 8%
- Population Healthy Nuclei (%) [4]: 80%
- Population Membrane Permeable-Phenotype (%) [4]: 0%
- Population Mitochondria Different-Phenotype (%) [4]: 38% and 47%
- Population Mitotic Cells (%) [4]: 66% and 47%
- Population Normal (%) [4]: 93% and 75%
- Population Pyknosed Nuclei (%) [4]: 9% and 11%
- Population Tubulin-Different-Phenotype (%) [4]: 29% and 20%
- Total Cell Count [4]: 661 and 444
- Population Apoptotic (%) [5]: 20% and 38%
- Population Fragmented Nuclei (%) [5]: 11% and 10%
- Population Healthy Nuclei (%) [5]: 82% and 80%
- Population Hoechst High Intensity Objects (%) [5]: 2% and 4%
- Population Membrane Permeable-Phenotype (%) [5]: 1% and 0%
- Population Mitochondria Different-Phenotype (%) [5]: 15% and 28%
- Population Mitotic Cells (%) [5]: 79% and 61%
- Population Normal (%) [5]: 97% and 95%
- Population Pyknosed Nuclei (%) [5]: 6% and 8%
- Population Tubulin-Different-Phenotype (%) [5]: 11% and 13%
- Total Cell Count [5]: 820 and 534
- Population Fragmented Nuclei (%) [6]: 14% and 13%
- Population Healthy Nuclei (%) [6]: 79% and 77%
- Population Hoechst High Intensity Objects (%) [6]: 4% and 11%
- Population Membrane Permeable-Phenotype (%) [6]: 0% and 1%
- Population Mitochondria Different-Phenotype (%) [6]: 21% and 30%
- Population Mitotic Cells (%) [6]: 77% and 31%
- Population Normal (%) [6]: 95% and 88%
- Population Pyknosed Nuclei (%) [6]: 6% and 9%
- Population Tubulin-Different-Phenotype (%) [6]: 16%
- Total Cell Count [6]: 984 and 567

SMILES: Cc1noc(-c2ccc(-c3ccc(CC(=O)O)cc3)cc2)c1NC(=O)O[C@H](C)c1ccccc1Cl
- Population Apoptotic (%) [1]: 29% and 59%
- Population Fragmented Nuclei (%) [1]: 7% and 4%
- Population Healthy Nuclei (%) [1]: 79% and 77%
- Population Hoechst High Intensity Objects (%) [1]: 5% and 11%
- Population Membrane Permeable-Phenotype (%) [1]: 0%
- Population Mitochondria Different-Phenotype (%) [1]: 38% and 69%
- Population Mitotic Cells (%) [1]: 70% and 40%
- Population Normal (%) [1]: 94% and 88%
- Population Pyknosed Nuclei (%) [1]: 13% and 17%
- Population Tubulin-Different-Phenotype (%) [1]: 29% and 28%
- Total Cell Count [1]: 403 and 296
- Population Apoptotic (%) [2]: 51% and 41%
- Population Fragmented Nuclei (%) [2]: 11% and 8%
- Population Healthy Nuclei (%) [2]: 68% and 72%
- Population Hoechst High Intensity Objects (%) [2]: 7% and 14%
- Population Membrane Permeable-Phenotype (%) [2]: 0%
- Population Mitochondria Different-Phenotype (%) [2]: 72% and 69%
- Population Mitotic Cells (%) [2]: 48% and 58%
- Population Normal (%) [2]: 92% and 85%
- Population Pyknosed Nuclei (%) [2]: 20% and 18%
- Population Tubulin-Different-Phenotype (%) [2]: 65% and 34%
- Total Cell Count [2]: 295 and 341
- Population Apoptotic (%) [3]: 22% and 40%
- Population Fragmented Nuclei (%) [3]: 10% and 9%
- Population Healthy Nuclei (%) [3]: 79% and 80%
- Population Hoechst High Intensity Objects (%) [3]: 5% and 7%
- Population Membrane Permeable-Phenotype (%) [3]: 0%
- Population Mitochondria Different-Phenotype (%) [3]: 23% and 42%
- Population Mitotic Cells (%) [3]: 77% and 60%
- Population Normal (%) [3]: 94% and 92%
- Population Pyknosed Nuclei (%) [3]: 9%
- Population Tubulin-Different-Phenotype (%) [3]: 17% and 20%
- Total Cell Count [3]: 570 and 378
- Population Apoptotic (%) [4]: 39% and 32%
- Population Fragmented Nuclei (%) [4]: 7% and 9%
- Population Healthy Nuclei (%) [4]: 76% and 75%
- Population Hoechst High Intensity Objects (%) [4]: 8% and 16%
- Population Membrane Permeable-Phenotype (%) [4]: 1% and 0%
- Population Mitochondria Different-Phenotype (%) [4]: 58% and 53%
- Population Mitotic Cells (%) [4]: 60% and 68%
- Population Normal (%) [4]: 91% and 83%
- Population Pyknosed Nuclei (%) [4]: 16% and 15%
- Population Tubulin-Different-Phenotype (%) [4]: 47% and 38%
- Total Cell Count [4]: 352 and 390
- Population Apoptotic (%) [5]: 17% and 35%
- Population Fragmented Nuclei (%) [5]: 11% and 12%
- Population Healthy Nuclei (%) [5]: 82% and 76%
- Population Hoechst High Intensity Objects (%) [5]: 4%
- Population Membrane Permeable-Phenotype (%) [5]: 1% and 0%
- Population Mitochondria Different-Phenotype (%) [5]: 20% and 34%
- Population Mitotic Cells (%) [5]: 82% and 64%
- Population Normal (%) [5]: 95%
- Population Pyknosed Nuclei (%) [5]: 5% and 10%
- Population Tubulin-Different-Phenotype (%) [5]: 14% and 21%
- Total Cell Count [5]: 930 and 494
- Population Apoptotic (%) [6]: 38% and 46%
- Population Fragmented Nuclei (%) [6]: 10% and 13%
- Population Healthy Nuclei (%) [6]: 79% and 74%
- Population Hoechst High Intensity Objects (%) [6]: 6% and 10%
- Population Membrane Permeable-Phenotype (%) [6]: 0% and 1%
- Population Mitochondria Different-Phenotype (%) [6]: 40% and 35%
- Population Mitotic Cells (%) [6]: 61% and 53%
- Population Normal (%) [6]: 93% and 89%
- Population Pyknosed Nuclei (%) [6]: 10% and 11%
- Population Tubulin-Different-Phenotype (%) [6]: 33% and 25%
- Total Cell Count [6]: 445 and 508
